This is an account of results in ChEMBL document CHEMBL1151196, “Chemical constituents from the mangrove plant, Aegiceras corniculatum” (J Nat Prod, 2004).

Each structure is given as a SMILES string. ≈ marks a conversion by molar mass, not a printed value.

Assay type in all cases: functional, cell-based
One assay relates to U-937. Put plainly: Cytotoxicity against human U937 cells after 48 hrs by MTT assay. The note with it: U-937, 48 h. The gist of the method: (§1)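 Cells kept in RPMI-1640 with 10% FBS, penicillin and streptomycin, at 37 °C under 5% CO2. Seeded at 2000/mL and grown 24 h, then given serial dilutions (100 to 1 μg/mL; DMSO stock diluted in medium). Vehicle control was 0.1% DMSO. After 48 h, MTT added for 4 h. Formazan dissolved in acid-isopropanol and read at 570 nm. Run in triplicate.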

Another assay relates to Bel-7402. Put plainly: Cytotoxicity against human Bel7402 cells after 48 hrs by MTT assay. Particulars: Bel-7402, 48 h. The gist of the method: as §1
A further assay deals with HeLa. Kind of assay: Cytotoxicity against human HeLa cells after 48 hrs by MTT assay. The gist of the method: as §1
For the next assay, the system named is HL-60. Put plainly: Cytotoxicity against human HL60 cells after 48 hrs by MTT assay. The note with it: HL-60, 48 h. In a few lines: as §1

Consider `CCCCCCCCCCCC1=C(O)C(=O)c2c(oc3cc(OC)c(O)c(CCCCCCCCCCC)c23)C1=O`, for which the half-maximal inhibitory concentration (IC50) in the assay with U-937, with Bel-7402, with HeLa and in the assay with HL-60 was > 100 µg/mL throughout.

For the molecule `CCCCCCCCCCCC1=C(O)/C(=C2\C(=O)Oc3c2cc(OC)c(O)c3CCCCCCCCCCC)OC1=O`, the IC50 in the assay on U-937, in the assay on Bel-7402, with HeLa and with HL-60 was > 100 µg/mL throughout.

As for `CCCCCCCCCCCC1=C(O)C(=O)c2c(CCCCCCCCCCC)cc(O)cc2C1=O`, the IC50 in the assay with U-937, in the assay on Bel-7402, in the assay with HeLa and with HL-60 was > 100 µg/mL in each case.

For `CCCCCCCCCCCC1=C(O)C(=O)C=C(OCC)C1=O`, the IC50 in the assay on U-937 was 1.3 µg/mL (≈ 4.03 µM); in the assay with Bel-7402, 2.7 µg/mL (≈ 8.37 µM); in the assay on HeLa it was 3.9 µg/mL (≈ 12.1 µM); with HL-60 it was 2.5 µg/mL (≈ 7.75 µM).

With `CCCCCCCCCCCC1=CC(=O)C=C(OC)C1=O`, the half-inhibitory concentration (IC50) in the assay with U-937, in the assay with Bel-7402, with HeLa and in the assay on HL-60 was > 100 µg/mL in each case.

Turning to `CCCCCCCCCc1cc(O)cc(O)c1OC`, the concentration for half-maximal inhibition (IC50) in the assay with U-937, in the assay on Bel-7402, in the assay with HeLa and with HL-60 was > 100 µg/mL in each case.

As for `CCCCCCCCCCCC1=C(OC(C)=O)C(=O)C=C(OC)C1=O`, the IC50 with U-937, in the assay with Bel-7402, in the assay on HeLa and in the assay with HL-60 was > 100 µg/mL each time.

For `CCCCCCCCCCCC1=C(O)C(=O)C=C(OC)C1=O` [5-O-METHYLEMBELIN], the concentration for half-maximal inhibition (IC50) was 1.5 µg/mL (≈ 4.86 µM) in the assay on U-937, 3.6 µg/mL (≈ 11.7 µM) in the assay on Bel-7402, 9 µg/mL (≈ 29.2 µM) with HeLa and 3 µg/mL (≈ 9.73 µM) in the assay with HL-60.

`CCCCCCCCCCCC1=C(O)C(=O)c2c(oc3c(CCCCCCCCCCC)c(O)c(OC)cc23)C1=O`: the IC50 with U-937, in the assay on Bel-7402, with HeLa and in the assay on HL-60 was > 100 µg/mL in each case.

On to `COc1cc2c(c(OC)c1OC)-c1ccc(OC)c(=O)cc1[C@@H](NC(C)=O)CC2` [COLCHICINE], for which the IC50 came out at 0.1 µg/mL (≈ 0.25 µM) in the assay with U-937 and 0.4 µg/mL (≈ 1 µM) with Bel-7402.
